Laboratory results: publication PMC4180501 (Biochimica et biophysica acta, 2012)
Positions count from the first letter of the chain named. Where two headings read alike, the source gives them in different places.

Columns and labels:
GK-W99 (W167F/W257F) [1] = target: T1, GK-W99 (W167F/W257F) (Homo sapiens, UniProt P35557, W167F/W257F); test: NADP+-coupled spectrophotometric kinetic assay; assay type: biochemical; settings: read-out: ATP KM; W-99; no GKA; 30% glycerol
T1 sequence (P35557 1-465 W167F/W257F): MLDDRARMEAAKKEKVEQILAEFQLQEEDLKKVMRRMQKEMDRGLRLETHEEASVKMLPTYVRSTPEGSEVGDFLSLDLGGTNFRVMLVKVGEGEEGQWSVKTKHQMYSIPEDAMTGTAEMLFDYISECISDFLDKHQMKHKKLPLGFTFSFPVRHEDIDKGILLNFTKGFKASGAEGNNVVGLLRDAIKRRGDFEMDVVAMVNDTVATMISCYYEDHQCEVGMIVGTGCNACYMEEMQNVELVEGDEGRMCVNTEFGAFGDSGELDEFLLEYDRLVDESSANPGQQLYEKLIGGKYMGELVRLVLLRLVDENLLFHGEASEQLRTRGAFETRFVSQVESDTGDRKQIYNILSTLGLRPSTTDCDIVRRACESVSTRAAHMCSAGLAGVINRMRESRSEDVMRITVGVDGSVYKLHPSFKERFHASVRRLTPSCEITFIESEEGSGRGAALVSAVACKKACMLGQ
Summary of the method: (§1)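 Recombinant human β-cell glucokinase single-Trp variant, expressed in E. coli as a GST fusion and sequence-verified. Catalytic parameters came from an NADP+-coupled spectrophotometric assay run with or without 30% glycerol. Hill coefficient and glucose S0.5 were obtained by fitting v/Vmax = [glucose]^H/(K′+[glucose]^H), with […].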

GK-W167 (W99R/W257F) [2] = target: T2, GK-W167 (W99R/W257F) (Homo sapiens, UniProt P35557, W257F/W99R); settings: read-out: ATP KM; W-167; no GKA; no glycerol; ref [19]; cited from earlier work
T2 sequence (P35557 1-465 W99R/W257F): T1 sequence (P35557 1-465 W167F/W257F) with W99R, F167W

GK-WT [3] = target: T3, GK-WT (Homo sapiens, UniProt P35557); test: NADP+-coupled spectrophotometric kinetic assay; assay type: biochemical
T3 sequence (P35557 1-465): T1 sequence (P35557 1-465 W167F/W257F) with F167W, F257W

GK- W257 (W99R/W167F) [4] = target: T4, GK- W257 (W99R/W167F) (Homo sapiens, UniProt P35557, W167F/W99R); settings: read-out: ATP KM; W-257; no GKA; no glycerol; ref [19]; cited from earlier work
T4 sequence (P35557 1-465 W99R/W167F): T1 sequence (P35557 1-465 W167F/W257F) with W99R, F257W

GK-W167 (W99R/W257F) [5] = target: T2, GK-W167 (W99R/W257F); test: NADP+-coupled spectrophotometric kinetic assay; assay type: biochemical; settings: read-out: ATP KM; W-167; no GKA; 30% glycerol
Summary of the method: as §1

GK-W99 (W167F/W257F) [6] = target: T1, GK-W99 (W167F/W257F); settings: read-out: ATP KM; W-99; no GKA; no glycerol; ref [19]; cited from earlier work
GK-WT [7] = target: T3, GK-WT; settings: read-out: ATP KM, no GKA, no glycerol, ref [19]; cited from earlier work
GK- W257 (W99R/W167F) [8] = target: T4, GK- W257 (W99R/W167F); test: NADP+-coupled spectrophotometric kinetic assay; assay type: biochemical; settings: read-out: ATP KM; W-257; no GKA; 30% glycerol
GK-WT [9] = target: T3, GK-WT; test: DSC thermal denaturation
Summary of the method: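 Wild-type recombinant human GK was run by DSC at 0.3 mg/ml (6 µM) in 5 mM phosphate, 100 mM KCl, pH 7.3, in buffer or 20% glycerol, with glucose up to 300 mM. The scan was 0.25 degree/min against a protein-free reference. Tm was plotted against glucose and fit to a hyperbola for EC50. Unfolding rate constant used k=vCp/(Qt−Q) to derive activation energy.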

GK-WT [10] = target: T3, GK-WT; test: Temperature dependent tryptophan fluorescence; settings: glycerol present, absence of glucose
Summary of the method: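 Tryptophan emission spectra of about 3 µM GK in 5 mM K-phosphate, pH 7.3, 100 mM KCl were recorded from 10 to 65 °C in a thermostatted, thermocouple-monitored cell. […] Line 7 also used ± 20% glycerol. Denaturation was followed as the I320/I360 ratio and its temperature derivative.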

GK-WT [11] = target: T3, GK-WT; test: Urea unfolding/refolding of GK by tryptophan fluorescence
Summary of the method: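 GK-WT unfolding was followed by urea titration in 20 mM PO4, 50 mM KCl, 1 mM EDTA, 1 mM DTT, pH 7.3, 20 °C, ± 20% glycerol, ± 300 mM glucose. I320/I360 was read at 295 nm excitation, and ΔGu(H2O) came from a two-state fit. Reversibility was tested after 30 min in 4 or 8 M urea, then dialysis, by restoration of the spectrum and glucose response.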

Nc1ncnc2c1ncn2[C@@H]1O[C@H](COP(=O)(O)OP(=O)(O)OP(=O)(O)O)[C@@H](O)[C@H]1O [ATP]
Km (GK-W99 (W167F/W257F) [1]): 710 µM
Km (GK-W167 (W99R/W257F) [2]): 780 µM
Km (GK-WT [3]; read-out: ATP KM, GK-WT, no GKA, 30% glycerol): 230 µM
Km (GK- W257 (W99R/W167F) [4]): 3350 µM
Km (GK-W167 (W99R/W257F) [5]): 300 µM
Km (GK-W99 (W167F/W257F) [6]): 1630 µM
Km (GK-WT [7]): 460 µM
Km (GK- W257 (W99R/W167F) [8]): 710 µM

OCC(O)CO [glycerol]
Q10 of the GK reaction (GK-WT [3]; presence of glycerol): 1.47
ΔH thermal denaturation (GK-WT [9]; GK-WT in 20% glycerol, no D-glucose): 126 kcal/mol
Tm (GK-WT [9]; GK-WT in 20% glycerol, no D-glucose, DSC): 51.3 °C
Ea thermal denaturation (GK-WT [9]; GK-WT, 20% glycerol, 0 mM D-glucose): 131.5 kcal/mol
TmF (GK-WT [10]): 48 °C
ΔGu(H2O) of urea denaturation (GK-WT [11]; GK-WT in 20% glycerol, 20°C, pH 7.3): 1.84 kcal/mol

NC(N)=O [urea]
reversibility of GK unfolding (GK-WT [11]; 4 or 8 M urea, TF studies, urea removed by dialysis): fully reversible
